Screens as filed in PubChem.
IDH1 mut inh = inhibitors of IDH1 R132H reductase, primary screen, biochemical, plate reader, single point | diaphorase/resazurin fluorescence, 60 min | Isocitrate dehydrogenase [NADP] cytoplasmic (Homo sapiens), O75874 | AID 624101, 2012 | 0.18% of 70,000 active | inhibition, % at 10 µM; in the data active = inhibition above about 34%; inconclusive = no clear call, values can overlap the other calls; inactive = below about 11%;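 note: 0% = DMSO and 100% = no enzyme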
T cruzi growth-1 = T. cruzi intracellular proliferation inhibitors, primary screen, cell-based, beta-gal Tulahuen parasites, NIH3T3 host, luminescence | T. cruzi beta-gal in NIH3T3, GalScreen luminescence, 90 h | inhibition, % at 8.34 µM | 5.9% of 77,000 active | AID 624255, 2012;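 active = mean inhibition above about 93%, with at least 55% of replicates each passing it, limit read from the data, passing the limit was not always enough; inconclusive = only one of those two conditions holds; inactive = neither condition holds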
KDM4C inh = inhibitors of GASC-1 (KDM4C) histone demethylase, primary screen, biochemical, single concentration HTS | inhibition, % at 12.5 µM | AID 720574, 2013 | Lysine-specific demethylase 4C (Homo sapiens), Q9H3R0 | GST-KDM4C 2-372, H3K9me3 peptide, LANCE TR-FRET | 0.15% of 96,000 active;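 active = mean replicate inhibition above about 25%, with at least 55% of replicates also reaching it, limit read from the data, passing the limit was not always enough; inconclusive = only one of those two conditions met; inactive = neither condition met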
Target sequence (Q9H3R0 2-372 limits assumed): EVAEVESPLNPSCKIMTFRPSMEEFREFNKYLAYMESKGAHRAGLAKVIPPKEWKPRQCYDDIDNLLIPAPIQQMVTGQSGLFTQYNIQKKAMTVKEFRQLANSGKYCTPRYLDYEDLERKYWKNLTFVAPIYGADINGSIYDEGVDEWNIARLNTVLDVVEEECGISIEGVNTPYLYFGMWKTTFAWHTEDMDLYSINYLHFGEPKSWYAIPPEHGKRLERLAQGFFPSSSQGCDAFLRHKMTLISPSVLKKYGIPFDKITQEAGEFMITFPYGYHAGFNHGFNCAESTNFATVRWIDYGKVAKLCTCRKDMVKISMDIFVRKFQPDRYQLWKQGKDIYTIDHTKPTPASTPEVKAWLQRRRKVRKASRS
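Material: GST-tagged GASC-1 (JMJD2C) catalytic fragment, aa 2-372 / Quantity: enzyme final amount 10 nM / Medium: HEPES buffer, pH 7.5, plus ascorbate / Doses: one test concentration per compound / Incubation: 30 min reaction, 60 min detection, RT / Measured by: LANCE TR-FRET / Read-out: inhibition from TR-FRET ratio decrease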
T cruzi growth-2 = T. cruzi intracellular proliferation inhibitors, confirmation, cell-based, NIH3T3 host, beta-gal parasite, luminescence, cherry-pick; shares compounds with T cruzi growth-1; 72% of 5,600 active; inhibition, % at 8.35 µM; T. cruzi beta-gal in NIH3T3, GalScreen luminescence, 90 h;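 active = mean replicate inhibition above about 95% and at least 55% of replicates individually reaching it, limit read from the data; inconclusive = only one of the two criteria is met; inactive = neither criterion is met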
T cruzi growth-3 = inhibitors of intracellular T. cruzi replication, confirmation, NIH3T3 host cells, beta-gal parasites, cherry-pick, set 2; T. cruzi beta-gal in NIH3T3, GalScreen luminescence, 90 h; 21% of 5,600 active; inhibition, % at 2.09 µM; shares compounds with T cruzi growth-1; AID 651740, 2012;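 active = mean inhibition above about 95%, with at least 55% of replicates also reaching it, limit read from the data; inconclusive = meets just one of the two conditions; inactive = meets neither condition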;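 note: plate controls were neutral control median for no effect and positive control median for full effect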
3T3 cytotox = cytotoxicity in mouse NIH/3T3 fibroblasts, confirmation, cytotoxicity control for T. cruzi proliferation inhibitor project, cell-based, cherry-pick, single point | shares compounds with T cruzi growth-1 | NIH/3T3 viability, CellTiter-Glo ATP luminescence, 90 h | cytotoxicity (signal decrease), % at 8.35 µM | 14% of 5,600 active | AID 651742, 2012;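 active = mean signal decrease across replicates above about 35% based on untreated-well scatter, with enough replicates individually passing, limit read from the data; inconclusive = no rule stated though some were filed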;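 note: 0% = median of neutral control wells and 100% = median of positive control wells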
NIH3T3 tox 2 = NIH/3T3 fibroblast cytotoxicity, confirmation, cytotoxicity control, cell-based, cherry-pick, single point, set 2 | shares compounds with T cruzi growth-1 | NIH/3T3 viability, CellTiter-Glo ATP luminescence, 90 h | inhibition, % at 24.9 µM | 56% of 5,600 active | AID 651744, 2012;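 active = mean loss of cell viability signal at or above a set limit, and enough replicates individually reaching it; inconclusive = meets only the mean limit or only the replicate share; inactive = meets neither condition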;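 note: 0% = median of neutral control wells and 100% = median of positive control wells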
The depositor's hits bear a star; ? = inconclusive; / = no result given; ! = not confirmed by another sample. Shown is part of a subset that was picked to be rich in hits.

SMILES | IDH1 mut inh | T cruzi growth-1 | KDM4C inh | T cruzi growth-2 | T cruzi growth-3 | 3T3 cytotox | NIH3T3 tox 2
COc1ccc(CN(C)C[C@@H]2Oc3ccc(NS(=O)(=O)c4ccc(C)cc4)cc3CC(=O)N([C@@H](C)CO)C[C@H]2C)cc1 | -1 | / | -1 | / | / | / | /
COc1ccc(NC(=S)NCc2cn(-c3ccccc3)nc2-c2ccccc2)cc1OC | 0 | / | / | / | / | / | /
COC(=O)c1c(=O)n(O)c2cc(Cl)c(Cl)cc2[n+]1[O-] | 0 | / | / | / | / | / | /
COC(=O)c1cc(C)sc1NC(=S)NCCc1ccccc1OC | -1 | / | / | / | / | / | /
O=C(Nc1ccccc1)c1cc(S(=O)(=O)Nc2ccccn2)ccc1Br | 0 | / | / | / | / | / | /
C[C@@H]1CCCCO[C@H](CN(C)C(=O)Nc2ccc(C(F)(F)F)cc2)[C@H](C)CN([C@@H](C)CO)C(=O)c2cc(NC(=O)Nc3ccc(C(F)(F)F)cc3)ccc2O1 | / | 116* | -1 | 108* | 113* | 1 | -18
C[C@H](CO)N1C[C@H](C)[C@H](CN(C)Cc2ccccc2)Oc2cc(-c3ccncc3)ccc2S1(=O)=O | / | 85 | -2 | / | / | / | /
CCSc1ncc(Cl)c(C(=O)Nc2nnc(SCc3ccccc3F)s2)n1 | 0 | / | / | / | / | / | /
COc1ccc2c(c1)c(/C=C/c1nc3ccc(I)cc3c(=O)n1CCCO)c(C)n2C | 0 | / | / | / | / | / | /
CSc1ccccc1NC(=O)CSc1nnnn1-c1ccccc1C | 0 | / | / | / | / | / | /
CCCC#Cc1ccc([C@H]2[C@H](CO)N3CCCCN(Cc4ccncc4)C[C@@H]23)cc1 | / | 107* | 2 | 100* | 46 | 34 | 86*
O=C(COc1ccc([N+](=O)[O-])cc1)Nc1cccc(O)c1 | 0 | / | / | / | / | / | /
C[C@H]1CN([C@@H](C)CO)C(=O)Cc2cc(NC(=O)Cc3ccccc3)ccc2O[C@@H]1CN(C)Cc1ccc2c(c1)OCO2 | 0 | 102* | 2 | 108* | 21 | 11 | 3
COc1ccc(NC(=O)N(C)C[C@H]2Oc3cc(C#CCC(C)C)ccc3S(=O)(=O)N([C@@H](C)CO)C[C@@H]2C)cc1 | 0 | 95* | 1 | 106* | 61 | 13 | 89*
CO[C@H]1CN(C)C(=O)c2cc(NC(=O)C3CCC3)ccc2OC[C@H](C)N(Cc2cccnc2)C[C@@H]1C | 0 | 87 | -1 | / | / | / | /
O=C(C[C@@H]1CC[C@@H]2[C@H](COC[C@H](O)CN2C(=O)Nc2ccc(Cl)c(Cl)c2)O1)NCc1ccc(Cl)c(Cl)c1 | / | 107* | -1 | 100* | 74 | 43* | 103*
CC(C)(C)c1ccc(S(=O)(=O)N2CCN(c3ccc([N+](=O)[O-])c(NCc4cccnc4)c3)CC2)cc1 | 0 | / | / | / | / | / | /
COc1ccc(NC(=O)c2ccco2)cc1NC(=O)COc1cc(C)c(Cl)c(C)c1 | -1 | / | / | / | / | / | /
CCN1CSC(=S)N(CC)C1 | -5 | / | / | / | / | / | /
Cc1cc(C)n2nc(NCc3cccc([N+](=O)[O-])c3)nc2n1 | 0 | / | / | / | / | / | /
C[C@@H]1CCCCO[C@H](CN(C)Cc2ccc(C(F)(F)F)cc2)[C@@H](C)CN([C@@H](C)CO)C(=O)c2cc(NC(=O)C3CCCCC3)ccc2O1 | 3 | ? | -2 | 95* | 108* | -2 | 27*
C/C=C/c1cnc2c(c1)C(=O)N([C@H](C)CO)C[C@H](C)[C@@H](CN(C)Cc1ccc(F)cc1)O2 | 0 | 46 | 7 | / | / | / | /
C[C@H](CO)N1C[C@H](C)[C@H](CN(C)Cc2ccccc2)Oc2cc(C#CC(C)(C)O)ccc2S1(=O)=O | -4 | 60 | / | / | / | / | /
O=S(=O)(Nc1ncccn1)c1ccc(NC(=S)Nc2ccc(Oc3ccccc3)cc2)cc1 | 0 | / | / | / | / | / | /
